Results from ChEMBL document CHEMBL1629583, “Establishment of in vitro susceptibility testing methodologies and comparative activities of piperacillin in combination with the penem {beta}-lactamase inhibitor BLI-489” (2009).
Values after ≈ are worked out from the molar mass of the structure shown.

Assays:
Type in all cases: functional
[1] = test system: Bacteroides thetaiotaomicron; experiment: Antimicrobial activity against Bacteroides thetaiotaomicron clinical isolate after 18 to 22 hrs by broth microdilution method in presence of beta-lactamase inhibitor BLI-489
Enterobacter cloacae = experiment: Antimicrobial activity against Enterobacter cloacae clinical isolate after 18 to 22 hrs by broth microdilution method in presence of beta-lactamase inhibitor BLI-489
How it was run: (§1)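 CLSI broth microdilution in Mueller-Hinton II broth. Piperacillin serial dilutions were combined with BLI-489 held constant at 4 μg/ml. Inoculum was 10^5 CFU/ml. Plates were incubated 18 to 22 h at 35°C in ambient air. MIC was the lowest concentration completely inhibiting growth seen by the unaided eye. Piperacillin-tazobactam interpretive criteria were applied.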

Enterococcus faecalis = experiment: Antimicrobial activity against vancomycin-resistant Enterococcus faecalis clinical isolate after 18 to 22 hrs by broth microdilution method in presence of beta-lactamase inhibitor BLI-489
How it was run: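 CLSI broth microdilution in Mueller-Hinton II broth. Antibiotic in serial dilution with the β-lactamase inhibitor held at a constant 4 μg/ml. Inoculum 10^5 CFU/ml. Incubated 18 to 22 h at 35°C in ambient air.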

Bacteroides fragilis = experiment: Antimicrobial activity against Bacteroides fragilis clinical isolate after 18 to 22 hrs by broth microdilution method
Streptococcus pyogenes = experiment: Antimicrobial activity against Streptococcus pyogenes clinical isolate after 18 to 22 hrs by broth microdilution method in presence of beta-lactamase inhibitor BLI-489
How it was run: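 Streptococci were tested by CLSI broth microdilution in Mueller-Hinton II broth plus 5% lysed horse blood. Piperacillin dilutions contained a constant 4 μg/ml BLI-489. Inoculum was 10^5 CFU/ml, incubated 18 to 22 h at 35°C in air. MIC was the lowest concentration with no visible growth.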

Staphylococcus aureus = experiment: Antimicrobial activity against methicillin-susceptible Staphylococcus aureus clinical isolate after 18 to 22 hrs by broth microdilution method in presence of beta-lactamase inhibitor BLI-489
How it was run: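 Piperacillin serially diluted with BLI-489 held at a constant 4 μg/ml, by CLSI broth microdilution in Mueller-Hinton II broth. Inoculum was 10^5 CFU/ml. Plates were incubated 18 to 22 h at 35°C in ambient air. MIC was the lowest concentration completely inhibiting growth seen by the unaided eye.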

Serratia marcescens = experiment: Antimicrobial activity against Serratia marcescens clinical isolate after 18 to 22 hrs by broth microdilution method in presence of beta-lactamase inhibitor BLI-489
How it was run: (§2)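 CLSI broth microdilution in Mueller-Hinton II broth. Serial dilutions of piperacillin were tested with BLI-489 held at a constant 4 μg/ml. Inoculum was 10^5 CFU/ml. Plates were incubated 18 to 22 h at 35°C in ambient air. MIC was the lowest concentration giving complete growth inhibition by unaided eye.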

[2] = test system: Staphylococcus haemolyticus; experiment: Antimicrobial activity against Staphylococcus haemolyticus clinical isolate after 18 to 22 hrs by broth microdilution method in presence of beta-lactamase inhibitor BLI-489; how it was run: as §2
[3] = test system: Enterococcus casseliflavus; experiment: Antimicrobial activity against Enterococcus casseliflavus clinical isolate after 18 to 22 hrs by broth microdilution method in presence of beta-lactamase inhibitor BLI-489; how it was run: as §1
Acinetobacter junii = experiment: Antimicrobial activity against Acinetobacter junii clinical isolate after 18 to 22 hrs by broth microdilution method in presence of beta-lactamase inhibitor Tazobactam
How it was run: (§3)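 Piperacillin-tazobactam was tested on recent clinical isolates by CLSI broth microdilution in Mueller-Hinton II broth, with tazobactam at constant 4 μg/ml. Wells held 10^5 CFU/ml and were incubated 18 to 22 h at 35°C in ambient air. MIC was the lowest concentration with no growth visible to the unaided eye.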

Streptococcus pneumoniae = experiment: Antimicrobial activity against penicillin-intermediate Streptococcus pneumoniae clinical isolate after 18 to 22 hrs by broth microdilution method in presence of beta-lactamase inhibitor Tazobactam
How it was run: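 Broth microdilution per CLSI in Mueller-Hinton II broth supplemented with 5% lysed horse blood, using serial dilutions of piperacillin-tazobactam. Inoculum was 10^5 CFU/ml. Incubation was 18 to 22 h at 35°C in ambient air. MIC was the lowest concentration with no growth visible to the unaided eye.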

[4] = test system: Acinetobacter haemolyticus; experiment: Antimicrobial activity against Acinetobacter haemolyticus clinical isolate after 18 to 22 hrs by broth microdilution method in presence of beta-lactamase inhibitor BLI-489; how it was run: as §1
Escherichia coli = experiment: Antimicrobial activity against Escherichia coli clinical isolate after 18 to 22 hrs by broth microdilution method in presence of beta-lactamase inhibitor Tazobactam
Klebsiella aerogenes = experiment: Antimicrobial activity against Enterobacter aerogenes clinical isolate after 18 to 22 hrs by broth microdilution method in presence of beta-lactamase inhibitor Tazobactam; how it was run: as §3
Parvimonas micra = experiment: Antimicrobial activity against Peptostreptococcus micros clinical isolate after 18 to 22 hrs by broth microdilution method in presence of beta-lactamase inhibitor Tazobactam
Haemophilus influenzae = experiment: Antimicrobial activity against beta-lactamase-producing Haemophilus influenzae clinical isolate after 18 to 22 hrs by broth microdilution method in presence of beta-lactamase inhibitor BLI-489
How it was run: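 Haemophilus isolates were tested in Haemophilus test medium by CLSI broth microdilution. Serial piperacillin dilutions carried BLI-489 fixed at 4 μg/ml. Inoculum was 10^5 CFU/ml, incubated 18 to 22 h at 35°C in ambient air. MIC was the lowest concentration completely inhibiting growth by eye.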

Moraxella catarrhalis = experiment: Antimicrobial activity against Moraxella catarrhalis clinical isolate after 18 to 22 hrs by broth microdilution method in presence of beta-lactamase inhibitor Tazobactam
How it was run: (§4)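 Piperacillin-tazobactam was tested by CLSI broth microdilution in Mueller-Hinton II broth against clinical isolates. Inoculum was 10^5 CFU/ml, with 18 to 22 h incubation at 35°C in ambient air. MIC was read as the lowest concentration completely inhibiting visible growth.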

[5] = test system: Staphylococcus epidermidis; experiment: Antimicrobial activity against methicillin-susceptible Staphylococcus epidermidis clinical isolate after 18 to 22 hrs by broth microdilution method in presence of beta-lactamase inhibitor Tazobactam
How it was run: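 CLSI broth microdilution of piperacillin-tazobactam in Mueller-Hinton II broth with serial dilutions. Inoculum was 10^5 CFU/ml. Incubation was 18 to 22 h at 35°C in ambient air. MIC was read as the lowest concentration giving complete inhibition of growth visible to the unaided eye.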

Morganella morganii = experiment: Antimicrobial activity against Morganella morganii clinical isolate after 18 to 22 hrs by broth microdilution method in presence of beta-lactamase inhibitor Tazobactam; how it was run: as §4

Compound: CCN1CCN(C(=O)N[C@@H](C(=O)N[C@@H]2C(=O)N3[C@@H]2SC(C)(C)[C@@H]3C(=O)O)c2ccccc2)C(=O)C1=O [PIPERACILLIN]
- MIC50 [1]: 16 µg/mL
- MIC90 [1]: 16 µg/mL
- MIC50 (Enterobacter cloacae): 2 µg/mL
- MIC90 (Enterobacter cloacae): 16 µg/mL
- MIC (Enterococcus faecalis): 2 µg/mL
- MIC50 (Enterococcus faecalis): 2 µg/mL
- MIC90 (Enterococcus faecalis): 64 µg/mL
- MIC50 (Bacteroides fragilis): 8 µg/mL (≈ 15.5 µM)
- MIC90 (Bacteroides fragilis): > 128 µg/mL
- MIC (Streptococcus pyogenes): ≤ 4 ng/mL
- MIC50 (Streptococcus pyogenes): ≤ 4 ng/mL
- MIC90 (Streptococcus pyogenes): ≤ 4 ng/mL
- MIC50 (Staphylococcus aureus): 0.25 µg/mL
- MIC90 (Staphylococcus aureus): 0.5 µg/mL
- MIC50 (Serratia marcescens): 1 µg/mL
- MIC90 (Serratia marcescens): 4 µg/mL
- MIC50 [2]: 32 µg/mL
- MIC90 [2]: > 128 µg/mL
- MIC50 [3]: 2 µg/mL
- MIC90 [3]: 8 µg/mL
- MIC50 (Acinetobacter junii): ≤ 0.12 µg/mL
- MIC90 (Acinetobacter junii): 32 µg/mL
- MIC50 (Streptococcus pneumoniae): 0.5 µg/mL
- MIC90 (Streptococcus pneumoniae): 1 µg/mL
- MIC50 [4]: 4 µg/mL
- MIC90 [4]: 16 µg/mL
- MIC50 (Escherichia coli): 2 µg/mL
- MIC90 (Escherichia coli): 2 µg/mL
- MIC50 (Klebsiella aerogenes): 64 µg/mL
- MIC90 (Klebsiella aerogenes): 128 µg/mL
- MIC50 (Parvimonas micra): 0.03 µg/mL
- MIC90 (Parvimonas micra): 0.25 µg/mL
- MIC (Haemophilus influenzae): ≤ 4 ng/mL
- MIC50 (Haemophilus influenzae): ≤ 4 ng/mL
- MIC90 (Haemophilus influenzae): ≤ 4 ng/mL
- MIC (Moraxella catarrhalis): ≤ 4 ng/mL
- MIC50 (Moraxella catarrhalis): ≤ 4 ng/mL
- MIC90 (Moraxella catarrhalis): 8 ng/mL
- MIC50 [5]: 0.25 µg/mL
- MIC90 [5]: 0.5 µg/mL
- MIC50 (Morganella morganii): 0.5 µg/mL
- MIC90 (Morganella morganii): 1 µg/mL
